Experimental findings from ChEMBL document CHEMBL1121887, “A new nontricyclic antidepressant agent. Synthesis and activity of N-[trans-2-(dimethylamino)cyclopentyl]-N-(3,4-dichlorophenyl)propanamide and related compounds” (1981) are described below.

Holding throughout (assay type): functional
Experiment [1] is filed under the species Mus musculus. In words: Antidepressant activity using oxotremorine antagonism test in mice.
The species entered for experiment [2] is Mus musculus. In words: Antidepressant activity using yohimbine potentiation test in mice.
For experiment [3], the species on record is Mus musculus. Description: Antidepressant activity using apomorphine potentiation test in mice. In short, it runs like this:
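Male CF-1 mice in groups of four got test compound i.p. (50 and 25 mg/kg) in 0.25% aqueous methylcellulose. 1 h later they got apomorphine 10 mg/kg s.c. and were watched 30 min for stereotyped gnawing and licking, each positive. If ≥3 were positive, the test was repeated at 0.3 log lower doses until ≤1 responded. ED50 and 95% CI by Spearman–Karber.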

Turning to `CCC(=O)N(c1ccccc1Cl)C1CCCC1N(C)C` (stereo unspecified), the ED50 was 2 mg/kg in experiment [1] (Mus musculus, read-out: ED50); 6 mg/kg in experiment [2] (Mus musculus, read-out: ED50); greater than 50 mg/kg in experiment [3] (Mus musculus, read-out: ED50).

`CCC(=O)N(c1ccc(Cl)c(Cl)c1)C1CCCC1N(C)CCN(C)C` (stereo unspecified): the ED50 in experiment [1] (Mus musculus, read-out: ED50) was found to be 5 mg/kg; in experiment [2] (Mus musculus, read-out: ED50), 0.8 mg/kg; in experiment [3] (Mus musculus, read-out: ED50) it was 20 mg/kg.

In the case of `CCC(=O)N(c1ccc(Cl)c(Cl)c1)C1CCCC1N(C)CCCN(C)C` (stereo unspecified), the ED50 in experiment [1] (Mus musculus, read-out: ED50) amounted to 10 mg/kg; in experiment [2] (Mus musculus, read-out: ED50), 4 mg/kg; in experiment [3] (Mus musculus, read-out: ED50), 30 mg/kg.

On to `CCC(=O)N(c1cc(Cl)c(Cl)c(Cl)c1)C1CCCC1N(C)C` (stereo unspecified), for which the ED50 in experiment [1] (Mus musculus, read-out: ED50) turned out to be 40 mg/kg; in experiment [2] (Mus musculus, read-out: ED50), 4 mg/kg; in experiment [3] (Mus musculus, read-out: ED50) it was 40 mg/kg.

As for `CCC(=O)N(c1cc(Cl)cc(Cl)c1)C1CCCC1N(C)C` (stereo unspecified), the ED50 in experiment [1] (Mus musculus, read-out: ED50) worked out at 5 mg/kg; in experiment [2] (Mus musculus, read-out: ED50), 0.9 mg/kg; in experiment [3] (Mus musculus, read-out: ED50) it was 30 mg/kg.

Turning to `CCC(=O)N(c1ccc(C)c(Cl)c1)C1CCCC1N(C)C` (stereo unspecified), the ED50 came out at 0.6 mg/kg in experiment [1] (Mus musculus, read-out: ED50); 1 mg/kg in experiment [2] (Mus musculus, read-out: ED50); 2 mg/kg in experiment [3] (Mus musculus, read-out: ED50).

As to `CCC(=O)N(c1ccc(OC)cc1)C1CCCCC1N(C)C` (stereo unspecified), the ED50 was greater than 50 mg/kg in experiment [1] (Mus musculus, read-out: ED50); greater than 50 mg/kg in experiment [2] (Mus musculus, read-out: ED50); greater than 50 mg/kg in experiment [3] (Mus musculus, read-out: ED50).

As to `CN(C)C1CCCC1N(C=O)c1ccccc1` (stereo unspecified), the ED50 in experiment [1] (Mus musculus, read-out: ED50) was greater than 50 mg/kg; in experiment [2] (Mus musculus, read-out: ED50) it was 40 mg/kg.

Turning to `CCC(=O)N(c1cccc(Br)c1)C1CCCC1N(C)C` (stereo unspecified), the ED50 in experiment [1] (Mus musculus, read-out: ED50) was 0.1 mg/kg; in experiment [2] (Mus musculus, read-out: ED50), 0.1 mg/kg; in experiment [3] (Mus musculus, read-out: ED50), 2 mg/kg.

Consider `CCC(=O)N(c1ccc(Cl)c(C)c1)C1CCCC1N(C)C` (stereo unspecified), for which the ED50 in experiment [1] (Mus musculus, read-out: ED50) was determined as 2 mg/kg; in experiment [2] (Mus musculus, read-out: ED50), 2 mg/kg; in experiment [3] (Mus musculus, read-out: ED50), 10 mg/kg.

As to `CCC(=O)N(c1ccc(Cl)cc1)C1CCCCC1N(C)C` (stereo unspecified), the ED50 worked out at 17 mg/kg in experiment [1] (Mus musculus, read-out: ED50); 35 mg/kg in experiment [2] (Mus musculus, read-out: ED50); 14 mg/kg in experiment [3] (Mus musculus, read-out: ED50).

For the compound `CCC(=O)N(c1ccc(Br)cc1)C1CCCC1N(C)C` (stereo unspecified), the ED50 in experiment [1] (Mus musculus, read-out: ED50) was 3 mg/kg; in experiment [2] (Mus musculus, read-out: ED50), 2 mg/kg; in experiment [3] (Mus musculus, read-out: ED50), greater than 50 mg/kg.

For `CN(C)C1CCCC1N(C=O)c1ccc(Cl)c(Cl)c1` (stereo unspecified), the ED50 in experiment [1] (Mus musculus, read-out: ED50) was 40 mg/kg; in experiment [2] (Mus musculus, read-out: ED50), 9 mg/kg; in experiment [3] (Mus musculus, read-out: ED50), greater than 50 mg/kg.

Turning to `CCC(=O)N(c1ccc(OC)c(OC)c1)C1CCCC1N(C)C` (stereo unspecified), the ED50 in experiment [1] (Mus musculus, read-out: ED50) was found to be 10 mg/kg; in experiment [2] (Mus musculus, read-out: ED50) it was 9 mg/kg; in experiment [3] (Mus musculus, read-out: ED50) it was 10 mg/kg.

For the compound `CCC(=O)N(c1ccccc1)C1CCCCC1N(C)C` (stereo unspecified), the ED50 in experiment [1] (Mus musculus, read-out: ED50) is greater than 50 mg/kg; in experiment [2] (Mus musculus, read-out: ED50), greater than 50 mg/kg; in experiment [3] (Mus musculus, read-out: ED50), greater than 50 mg/kg.

Turning to `CCC(=O)N(c1ccc(Cl)c(Cl)c1)C1CCCC1N(CC)CC` (stereo unspecified), the ED50 in experiment [1] (Mus musculus, read-out: ED50) came to 0.03 mg/kg; in experiment [2] (Mus musculus, read-out: ED50) it was 0.1 mg/kg; in experiment [3] (Mus musculus, read-out: ED50) it was 0.3 mg/kg.

Consider `CCC(=O)N(c1ccc(Cl)c(Cl)c1)C1CCCC1O` (stereo unspecified), for which the ED50 in experiment [1] (Mus musculus, read-out: ED50) came to 9 mg/kg; in experiment [2] (Mus musculus, read-out: ED50), 0.4 mg/kg; in experiment [3] (Mus musculus, read-out: ED50), 20 mg/kg.

As to `CCC(=O)N(c1ccc(C)cc1)C1CCCCC1N(C)C` (stereo unspecified), the ED50 is greater than 50 mg/kg in experiment [1] (Mus musculus, read-out: ED50); greater than 50 mg/kg in experiment [2] (Mus musculus, read-out: ED50); greater than 50 mg/kg in experiment [3] (Mus musculus, read-out: ED50).

As for `CN(C)C1CCCC1N(C(=O)c1cccs1)c1ccc(Cl)c(Cl)c1` (stereo unspecified), the ED50 in experiment [1] (Mus musculus, read-out: ED50) is 10 mg/kg; in experiment [2] (Mus musculus, read-out: ED50) it was 20 mg/kg; in experiment [3] (Mus musculus, read-out: ED50), greater than 50 mg/kg.

Turning to `CCC(=O)N(c1ccc(Cl)c(Cl)c1)C1CCCC1N` (stereo unspecified), the ED50 in experiment [1] (Mus musculus, read-out: ED50) was 0.8 mg/kg; in experiment [2] (Mus musculus, read-out: ED50), 0.02 mg/kg.

Take `CCC(=O)N(c1cccc(F)c1)C1CCCC1N(C)C` (stereo unspecified): the ED50 stood at 0.6 mg/kg in experiment [1] (Mus musculus, read-out: ED50); 0.4 mg/kg in experiment [2] (Mus musculus, read-out: ED50); 5 mg/kg in experiment [3] (Mus musculus, read-out: ED50).

For the compound `CCC(=O)N(c1ccc(Cl)c(Cl)c1)C1CCCC1N(C)Cc1ccccc1` (stereo unspecified), the ED50 was 40 mg/kg in experiment [1] (Mus musculus, read-out: ED50); 0.2 mg/kg in experiment [2] (Mus musculus, read-out: ED50); greater than 50 mg/kg in experiment [3] (Mus musculus, read-out: ED50).

Take `CCC(=O)N(c1ccc(Cl)c(Cl)c1)C1CCCC1NC` (stereo unspecified): the ED50 in experiment [1] (Mus musculus, read-out: ED50) was determined as 0.3 mg/kg; in experiment [2] (Mus musculus, read-out: ED50) it was 0.4 mg/kg.

On to `CCC(=O)N(c1ccc(F)c(Cl)c1)C1CCCC1N(C)C` (stereo unspecified), for which the ED50 in experiment [1] (Mus musculus, read-out: ED50) came out at 2 mg/kg; in experiment [2] (Mus musculus, read-out: ED50), 0.2 mg/kg; in experiment [3] (Mus musculus, read-out: ED50), 0.7 mg/kg.

On to `CCC(=O)N(c1ccc(Cl)c(Cl)c1)C1CCCC1N1CCCC1` (stereo unspecified), for which the ED50 is 2 mg/kg in experiment [1] (Mus musculus, read-out: ED50); 0.6 mg/kg in experiment [2] (Mus musculus, read-out: ED50); 3 mg/kg in experiment [3] (Mus musculus, read-out: ED50).

Consider `C=CCN(C)C1CCCC1N(C(=O)CC)c1ccc(Cl)c(Cl)c1` (stereo unspecified), for which the ED50 in experiment [1] (Mus musculus, read-out: ED50) was determined as 0.2 mg/kg; in experiment [2] (Mus musculus, read-out: ED50) it was 0.2 mg/kg; in experiment [3] (Mus musculus, read-out: ED50), 6 mg/kg.

For `CCCC(=O)N(c1ccc(Cl)c(Cl)c1)C1CCCC1N(C)C` (stereo unspecified), the ED50 in experiment [1] (Mus musculus, read-out: ED50) amounted to 7 mg/kg; in experiment [2] (Mus musculus, read-out: ED50) it was 2 mg/kg; in experiment [3] (Mus musculus, read-out: ED50) it was 0.9 mg/kg.

On to `CCC(=O)N(c1cccc(C)c1)C1CCCCC1N(C)C` (stereo unspecified), for which the ED50 in experiment [1] (Mus musculus, read-out: ED50) is 15 mg/kg; in experiment [2] (Mus musculus, read-out: ED50), greater than 50 mg/kg; in experiment [3] (Mus musculus, read-out: ED50) it was greater than 50 mg/kg.

With `CCC(=O)N(c1ccccc1)C1CCCC1N(C)C` (cis isomer), the ED50 in experiment [1] is greater than 50 mg/kg; in experiment [2], 10 mg/kg; in experiment [3] it was greater than 50 mg/kg.

Consider `CCC(=O)N(c1ccc(OC)cc1)C1CCCC1N(C)C` (stereo in doubt; 20), for which the ED50 in experiment [1] worked out at 20 mg/kg; in experiment [2], 30 mg/kg.
